Screens (PubChem)
The list is not random: actives were taken first. Their share in the collection is about 2.1%.
Autophagy mod – alters autophagy in cells; calls only at 10 µM (by protocol); 190,000 compounds, 0.98% hits; MEF GFP-LC3 puncta imaging; test concentration mostly 10 µM;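 active = percentage of spot-positive cells more than 3 SD above its plate mean, without a fluorescence outlier flag or 80% toxicity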;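 also: spot-positive cell cutoff set from DMSO-treated cells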
MT stabilize HCS – microtubule stabilization, imaging screen; % tubulin-high responders, % at 10 µM; 200,000 compounds, 0.83% hits; HeLa tubulin immunostaining HCS, 24 h; share of cells brighter than vehicle mean+2SD; AID 2205;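 active = plate Z-score above 3 for both tubulin-high and condensed-nucleus cell shares, with cell loss under 80%, at 10 µM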;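 also: anti alpha tubulin signal scored within the nucleus-defined area of each cell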
b-catenin transl – modulators of beta-catenin nuclear translocation; 190,000 compounds, 0.3% hits; HeLa beta-catenin nuclear translocation, immunofluorescence imaging; AID 1665; nuclear translocation activity, % at 5 µM;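 active = nuclear translocation activity above 50% at 5 µM, with a well cell count of 50 or more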;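 also: per-cell ratio of nuclear to cytoplasmic median beta-catenin stain intensity; plate controls were DMSO negative control for no effect and GSK-3 inhibitor IX positive control for full effect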
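Test system: human HeLa cell line; Doses: 5 µM primary, 0.02–20 µM confirmation; Incubation: 24 h compound exposure, 37°C; Detection: beta-catenin immunofluorescence imaging with DAPI; Read-out: beta-catenin nuclear/cytoplasmic ratio, % activation.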
ABCG2 block – human ABCG2 inhibition, ABCB1 as counter-screen | Q9UNQ0 | IgMXP3 cells, JC-1 efflux, flow cytometry | inhibition, % at 6.6 µM | 190,000 compounds, 0.1% hits;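 active = inhibition above 80%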;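 also: 0% = DMSO and 100% = nicardipine control wells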
Target sequence (Q9UNQ0 whole entry, looked up): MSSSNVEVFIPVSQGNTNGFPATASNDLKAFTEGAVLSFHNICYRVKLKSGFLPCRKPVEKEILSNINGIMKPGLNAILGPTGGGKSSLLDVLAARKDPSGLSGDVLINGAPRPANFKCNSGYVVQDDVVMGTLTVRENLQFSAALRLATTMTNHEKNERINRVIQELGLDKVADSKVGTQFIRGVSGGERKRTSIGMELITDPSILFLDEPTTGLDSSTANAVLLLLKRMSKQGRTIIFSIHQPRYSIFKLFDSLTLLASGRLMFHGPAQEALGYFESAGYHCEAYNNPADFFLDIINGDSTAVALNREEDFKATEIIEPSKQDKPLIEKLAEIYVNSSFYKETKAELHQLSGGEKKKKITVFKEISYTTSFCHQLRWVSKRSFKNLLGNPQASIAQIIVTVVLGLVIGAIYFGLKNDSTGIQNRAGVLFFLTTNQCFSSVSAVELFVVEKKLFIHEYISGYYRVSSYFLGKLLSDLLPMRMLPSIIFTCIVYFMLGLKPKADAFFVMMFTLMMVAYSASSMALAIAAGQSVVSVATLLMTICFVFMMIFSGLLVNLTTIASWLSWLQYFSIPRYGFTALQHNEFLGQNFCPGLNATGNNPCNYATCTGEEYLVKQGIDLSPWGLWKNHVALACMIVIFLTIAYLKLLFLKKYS
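Times: 10 min at 25 °C | Test system: Two drug-resistant human cell lines, ABCG2 and ABCB1 | Quantity: 3 million cells/mL final, two lines in 1:1 ratio | Signal: Flow cytometry, 530 nm JC-1 signal | Dosing: Compound at 6.6 µM | Controls: Nicardipine and DMSO wells | Reagent: JC-1 as fluorescent efflux pump substrate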
Arbovirus inh – antivirals against arbovirus infection; 200,000 compounds, 0.37% hits; inhibition, % at 10 µM; AID 1251; arbovirus infection cell-based antiviral screen; in the data active = inhibition above about 30%
ABCB1 block – inhibitors of human ABCB1 transporter, ABCG2 counter-screen. 190,000 compounds, 0.067% hits. AID 1326. CCRF-Adr cells, JC-1 efflux, flow cytometry. inhibition, % at 6.6 µM. P08183; in the data active = inhibition above about 40%;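 also: 0% = vehicle and 100% = reference inhibitor; higher value means more JC-1 retained so stronger ABCB1 efflux block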
* hit, by the source's call; i = inactive; nt = no result shown; + = active, no number.

SMILES | Autophagy mod | MT stabilize HCS | b-catenin transl | ABCG2 block | Arbovirus inh | ABCB1 block
Cc1nn(Cc2ccc(C(=O)NC(C)(C)C)o2)c(C)c1Br | i | 4.7 | 0.9 | 1.6 | 12.7 | 0.4
CC(C)(C)n1nnnc1C(c1ccc(C(F)(F)F)cc1)N(Cc1ccc(F)cc1)Cc1ccco1 (stereo not given) | i | 4.4 | 3.9 | 0.6 | 32.2* | 0.6
CCCC(=NCCc1c(C)[nH]c2ccccc12)C1=C(O)CC(c2ccccc2)CC1=O (stereo not given) | i | 25.7* | 131.9* | -2.4 | -3.3 | 0.1
O=C(C1CCC(Cn2c(=S)[nH]c3ccccc3c2=O)CC1)N1CCN(c2ccccc2)CC1 (stereo not given) | i | 1.6 | nt | nt | nt | nt
COc1ccccc1-n1cnc2cc(NCc3ccco3)ccc21 | i | 32.2* | 131.1* | 0.6 | -2.3 | 0.4
CCOc1ccc(S(=O)(=O)Nc2cc(OC)ccc2OC)cc1 | + | 10.8 | 51.8* | 1.2 | -15.7 | 0.3
C#CCSc1nnc(-c2ccc(OC)cc2)o1 | i | 1.0 | nt | 2.0 | -19.9 | 0.4
Cc1cccc(N2CCN(C(=O)Cn3c(=O)[nH]c4ccsc4c3=O)CC2C)c1 (stereo not given) | i | 1.8 | nt | 0.9 | 0.4 | -0.1
CSc1ccc(C(=O)C2CCCN(Cc3ccc(N4CCNC4=O)cc3)C2)cc1 (stereo not given) | i | 13.9* | 6.6 | 0.1 | -15.3 | 0.7
CC(=O)Nc1cccc(/C(C)=N/NS(=O)(=O)c2ccccc2)c1 | i | 2.4 | -4.5 | 4.8 | -5.2 | 1.4
CCOc1ccc(C(=O)c2ccc(OCC)c(N)c2)cc1N | i | 53.0* | 5.2 | 0.1 | -20.9 | -0.1
CCSc1nccc(-c2nn(-c3ccc(C)cc3)ccc2=O)n1 | + | 49.7* | 133.2* | nt | -27.4 | nt
CCCc1cc2c(OC(=O)CC)c(-c3ccc(C(=O)OCC)o3)c(=O)oc2cc1OC | i | 1.8 | -1.2 | 4.6 | 58.5* | 1.3
c1cc2c(cc1Nc1nc(-c3ccc4c(c3)OCO4)cs1)OCCO2 | i | 2.6 | 1.1 | 0.2 | -1.9 | 0.0
CCC/C(O)=C1\C(=O)CC(c2ccccc2)CC1=NCCc1c(C)[nH]c2ccccc12 (stereo not given) | i | 3.2 | 1.7 | 20.6 | -2.1 | 10.4
O=C(Cn1ccc(C(F)(F)F)n1)N=Nc1c(O)[nH]c2ccccc12 | i | 2.8 | -1.0 | 22.7 | -4.5 | 0.9
CN(C)c1ccc(/C=C2/NC(=O)NC2=O)cc1 | i | 4.2 | -0.5 | 7.5 | -5.3 | 0.3
Cc1ccc(NC(=O)CN2C(=O)N/C(=C/c3ccc(C)o3)C2=O)cc1 | i | 1.5 | -3.3 | -0.5 | 5.5 | -0.4
O=C1S/C(=C\c2ccc(N3CCOCC3)o2)C(=O)N1c1ccccc1 | + | 3.9 | 0.1 | 1.5 | -3.5 | 0.1
COc1ccc(NC(=O)/C(Cl)=C(/Cl)S(=O)(=O)Cc2ccccc2)cn1 | + | 1.7 | -2.2 | -2.7 | -32.8 | -1.5
Cn1c(=O)c2c(nc(SCCN3CCCCC3)n2C)n(C)c1=O | i | 3.4 | -1.1 | 0.0 | 4.4 | 27.9
CC(=O)Nc1ccc(CN2CCc3c([nH]c4ccccc34)C2c2ccccn2)cc1 (stereo not given) | i | 9.9* | 1.2 | -1.0 | -17.6 | -0.1
O=C(Cn1nc(C(F)(F)F)c2c1CCCC2)NC1CCCC1 | i | 1.6 | nt | 0.6 | 10.6 | 0.1
COc1ccc(Cl)cc1NS(=O)(=O)c1ccc(OC)c(OC)c1 | i | 2.8 | 2.7 | 9.4 | -5.8 | 1.7
CC1=NNC(=O)/C1=C\c1cn(-c2ccccc2)nc1-c1ccc(F)cc1 | i | 22.1* | 5.0 | 17.3 | -30.3 | 0.9
SMILES | Autophagy mod | MT stabilize HCS | b-catenin transl | ABCG2 block | Arbovirus inh | ABCB1 block
CC(=O)NS(=O)(=O)c1ccc(N=NN2CCCCC2)cc1 | i | 3.1 | 2.1 | -0.2 | 2.1 | 0.1
CCCNc1c(F)c(F)c2c(C)c3ccccc3nc2c1F | + | 2.1 | 5.4 | 22.1 | -0.1 | 4.6
COc1ccccc1NC(=O)/C=C/c1ccc2c(c1)OCO2 | i | 19.3* | -1.7 | 3.8 | -7.9 | 0.5
c1ccc(Nc2cc(-c3ccccc3)nc3ncnn23)cc1 | i | 2.7 | -8.3 | 3.9 | -8.0 | 0.1
O=C1S/C(=C\c2ccc(N3CCOCC3)o2)C(=O)N1Cc1c(F)cccc1Cl | i | 3.9 | 1.0 | 132.2* | -7.4 | 7.8
O=c1c(Cl)nc2cc(Cl)ccc2n1CCNc1ncc(C(F)(F)F)cc1Cl | + | 1.8 | -0.2 | 1.4 | -30.7 | 0.4
Cc1nc2ncccn2c1-c1csc(Nc2ccccc2)n1 | i | 19.0* | 4.9 | 2.7 | -6.2 | -0.2
Cc1csc(NC(=O)CSc2nnc(-c3ccoc3C)n2C(C)c2ccccc2)n1 (stereo not given) | nt | nt | -0.9 | nt | nt | nt
Cc1nc(NC(=O)CCc2ccccc2)ccc1Br | i | 1.1 | 7.2 | 15.1 | -11.5 | 0.4
Cn1c(C(=O)OCC(=O)NCc2ccco2)cc2sccc21 | i | 2.5 | 8.8 | 5.7 | -15.4 | 0.2
O=C(c1nc2ncccn2n1)N1CCc2ccccc2C1 | i | 6.0 | -0.9 | 1.5 | 11.0 | 0.3
CC1Cc2ccccc2N1S(=O)(=O)c1cccc(C(=O)N2CC(=O)Nc3ccccc32)c1 (stereo not given) | nt | nt | -1.5 | nt | nt | nt
O=C(CN1C(=O)NC(Cc2ccccc2)C1=O)Nc1ccccc1 (stereo not given) | i | 2.2 | nt | 1.6 | 3.1 | 0.4
CCCCCCCCCn1c2c(c(=N)c3c1CCC3)CCC2 | i | 4.1 | -5.4 | -2.0 | -35.6 | -0.1
CCOc1ncccc1C(=O)N1CCN(S(=O)(=O)c2ccccc2)CC1 | i | 1.9 | -3.5 | 3.0 | 1.5 | 1.6
COc1ccc(NC(=O)c2ccccc2NC(=O)CSc2ccccc2)cc1 | i | 1.6 | 2.4 | 25.4 | -8.9 | 1.2
C=C(C)CN(CC)C(=O)CSc1nc(O)cc(=O)n1C1CCCC1 | i | 2.8 | -1.5 | 6.5 | 30.1* | 1.6
CCCn1c(NCc2cc(C)ccc2O)nc2ccccc21 | i | 2.4 | -9.8 | 7.8 | 35.9* | 1.4
Cc1ccc(C(=O)CSc2nnc(-c3cccnc3)n2N)cc1 | i | 30.2* | 9.2 | 0.7 | -9.2 | 0.1
COc1ccc(NC(=O)C(Cl)=C(Cl)Cl)cn1 | i | 5.5 | -0.1 | 0.8 | 1.1 | -0.1
CC1Cc2ccccc2N1C(=S)NC(=O)C1(C)CC1(Cl)Cl (stereo not given) | i | 5.2 | 7.0 | 0.2 | -3.2 | -0.3
CCc1ccc(NC(=O)C2C3/C=C\CCCCC32)cc1 (stereo not given) | i | 2.0 | 1.4 | 12.0 | -4.2 | 0.9
Cc1c(/C=N/Nc2ccc([N+](=O)[O-])cn2)c2ccccc2n1Cc1ccccc1 | nt | nt | -0.1 | nt | nt | nt
COc1ccccc1Oc1ccc(S(=O)(=O)N2CCOCC2)cc1S(=O)(=O)N1CCOCC1 | i | 1.9 | -1.6 | 7.6 | -2.0 | 2.1
COc1ccc(CCNS(=O)(=O)c2ccc(N3CCCC3=O)cc2)cc1 | i | 3.2 | nt | 2.1 | 19.1 | 1.0
Cc1c(C#N)c(NC(=O)CCl)n(Cc2cccs2)c1C | i | 39.5* | 3.5 | 1.4 | -10.6 | 0.2
